MrgX1 ag – agonists of human MrgX1 receptor, primary screen, HEK293 cells, Fluo-4 calcium flux | Mas-related G-protein coupled receptor member X1 (Homo sapiens), Q96LB2 | Fluo-4 calcium fluorescence, agonist mode; stronger effect = higher value | B-score at 10 µM | 310,000 compounds, 0.44% hits;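 active = calcium response B-score plate-corrected fluorescence ratio at least 3 library SD, with starting fluorescence B-score inside 5 SD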
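Material: MrgX1-expressing HEK293 cells; input: 15,000 cells per well; doses: test compound given as first of three sequential additions; schedule: overnight plating before 1 h dye loading; technique: Fluo-4 NW calcium-flux fluorescence, kinetic read; evaluation: baseline-normalised fluorescence change ratio, B-scored; control set: plate-wise positive and negative controls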
RGS4 block – RGS4 inhibitors, primary screen, cell-based, HEK293 M3R inducible RGS4, calcium flux. Regulator of G-protein signaling 4 (Homo sapiens), P49798. Fluo-4 calcium flux; stronger effect = higher value; triggered by carbachol at its EC20. B-score at 10 µM. 310,000 compounds, 0.45% hits. AID 463165, 2010;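 active = B-score, a plate-corrected calcium signal, over three deviations above library mean, with baseline fluorescence within five deviations of library mean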;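 note: RGS4 expression induced by doxycycline in cells with stable M3 receptor; B-score is computed from the integrated fluorescence ratio over baseline after carbachol; higher B-score means a larger calcium signal and so more RGS4 inhibition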
Target sequence (P49798 whole entry, looked up): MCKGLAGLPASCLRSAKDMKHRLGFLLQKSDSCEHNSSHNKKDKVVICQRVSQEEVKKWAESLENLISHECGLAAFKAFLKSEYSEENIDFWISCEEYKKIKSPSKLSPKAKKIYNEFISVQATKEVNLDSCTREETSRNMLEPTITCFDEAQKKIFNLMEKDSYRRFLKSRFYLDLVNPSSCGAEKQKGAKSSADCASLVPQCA
MrgX1 PAM – positive allosteric modulators of MrgX1, primary screen, HEK293 cells, Fluo-4 calcium flux; Mas-related G-protein coupled receptor member X1 (Homo sapiens), Q96LB2; FDSS; stronger effect = higher value; B-score at 10 µM; 310,000 compounds, 0.63% hits; AID 588675, 2011;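 active = plate-corrected calcium response at least 3 library SD above typical, normal starting fluorescence, not activating the receptor alone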;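 note: compound read alongside a low EC10 to EC30 dose of BAM8-22 agonist; peak minus trough fluorescence over baseline measured at the second addition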
RGS4 pot – RGS4 potentiators or activators, primary screen, cell-based, HEK293 M3R inducible RGS4, calcium flux; 310,000 compounds, 0.92% hits; carbachol calcium flux Fluo4; stronger effect = lower value; AID 463111, 2010; B-score at 10 µM;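 active = B-score of the integrated calcium signal more than 4 SD below the library mean, with starting fluorescence not abnormally high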;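 note: negative B-score means reduced calcium response which marks RGS4 activation or potentiation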
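System – HEK293 FlpIn-TREx cells, stable M3R, doxycycline-inducible RGS4 · Reagent – ECmax carbachol challenge · Times – compound preincubation 20 min at room temperature before agonist · Technique – Fluo4 fluorescence kinetic imaging of calcium · Measure – B score of integrated Fluo4 ratio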
MrgX1 antag – antagonists of human MrgX1 receptor, primary screen, HEK293 cells, Fluo-4 calcium flux; Mas-related G-protein coupled receptor member X1 (Homo sapiens), Q96LB2; BAM8-22 antagonism; stronger effect = lower value; B-score at 10 µM; 310,000 compounds, 1.3% hits; AID 588676, 2011;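 active = calcium-response B-score plate-corrected more than 3 library SD below zero, starting fluorescence within 5 deviations, no agonist response on first addition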;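 note: peak minus trough fluorescence over baseline after final BAM8-22 challenge near maximal dose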
RGS4 block valid – enhanced carbachol calcium response, M3R/RGS4 cells, RGS4 inhibitor project, cell-based, validation screen, HEK293 M3R/RGS4, calcium flux; carbachol calcium Fluo-4 fluorescence; carbachol added at its EC20; 0 = buffer wells, 100 = carbachol control; calcium response, % at 10 µM; 1,700 compounds, 65% hits; shares compounds with RGS4 block;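 active = duplicate-averaged calcium response above the buffer-only control mean plus 5 SD of those controls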;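 note: integrated fluorescence ratio F max minus min over baseline F0; higher response in RGS4-induced cells means RGS4 inhibition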
M3R Ca ctr – carbachol calcium response in non-induced M3R cells, confirmation, counter-screen for RGS4 inhibitor project, cell-based, HEK293 M3R; shares compounds with RGS4 block; carbachol calcium Fluo-4; submaximal (EC20) carbachol stimulus; buffer wells 0%, carbachol control wells 100%; activity (percent), % at 10 µM; 1,900 compounds, 20% hits; AID 493000, 2010; call rule not given here;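 note: RGS4 induction absent so cells express M3R without RGS4; higher means more calcium signal and flags a non-specific hit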
RGS4 inh ctr2 – second counter-screen for RGS4 inhibitors: non-induced cells without carbachol. HEK293 M3R/RGS4 non-induced, Fluo-4 calcium, no carbachol; normalised: buffer wells 0%, carbachol wells 100%. 1,900 compounds, 22% hits. calcium response (agonist-mode artifact), % at 10 µM. shares compounds with RGS4 block;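 active = duplicate-averaged calcium rise in uninduced cells above buffer wells' mean plus 5 SD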
The depositor's hits bear a star. This is a sample that favours compounds with a hit; in the whole collection about 3.5% have one here.

For Brc1ccc(C2=Nn3c(nnc3-c3cccnc3)SC2)s1 the results were MrgX1 ag inactive, RGS4 block inactive, MrgX1 PAM inactive, RGS4 pot inactive and MrgX1 antag inactive.
CC1CC(NC(=O)c2c(O)nc3sccn3c2=O)CC(C)(C)C1 (stereo unspecified) was read as MrgX1 ag inactive, RGS4 block 13.7*, MrgX1 PAM inactive, RGS4 pot inactive, MrgX1 antag inactive, RGS4 block valid 22.0%*, M3R Ca ctr 48.5%* and RGS4 inh ctr2 inactive.
Screening Cc1c(C(=O)Nc2ccccc2)c2ccc(C(F)(F)F)cc2n1O returned MrgX1 ag inactive, RGS4 block inactive, MrgX1 PAM inactive, RGS4 pot inactive and MrgX1 antag inactive.
For Cc1[nH]c2ccccc2c1C(=O)CN1C(=O)NC(C)(c2ccc(Cl)cc2Cl)C1=O (stereo unspecified) the results were MrgX1 ag inactive, RGS4 block 10.2*, MrgX1 PAM inactive, RGS4 pot inactive, MrgX1 antag inactive, RGS4 block valid 30.0%*, M3R Ca ctr inactive and RGS4 inh ctr2 56.5%*.
CCn1nc(NS(=O)(=O)c2ccc(F)cc2)c2cc3cccc(C)c3nc21 was read as MrgX1 ag inactive, RGS4 block inactive, MrgX1 PAM inactive, RGS4 pot inactive, MrgX1 antag inactive, RGS4 block valid inactive, M3R Ca ctr inactive and RGS4 inh ctr2 inactive.
CSc1ccc(/C=C/C(=O)c2c(O)cc(C)oc2=O)cc1 was read as MrgX1 ag inactive, RGS4 block 6.1*, MrgX1 PAM inactive, RGS4 pot inactive, MrgX1 antag inactive, RGS4 block valid 24.5%*, M3R Ca ctr inactive and RGS4 inh ctr2 7.5%*.
Screening O=C(Cn1nnc(-c2ccc(CN3CCOCC3)cc2)n1)N1CCCc2ccccc21 returned MrgX1 ag inactive, RGS4 block inactive, MrgX1 PAM inactive, RGS4 pot inactive and MrgX1 antag inactive.
Screening CCOC(=O)N(NC(=O)C(O)(CC(C)C)CC(C)C)c1ccccc1 returned MrgX1 ag inactive, RGS4 block inactive, MrgX1 PAM inactive, RGS4 pot inactive and MrgX1 antag inactive.
`Cc1cccc([C@@H]2[C@@H]3C(=O)N(Cc4ccccc4)C(=O)[C@@H]3[C@]3(C)C(=O)N(c4cccc(Cl)c4)C(=O)N23)c1` gave MrgX1 ag inactive, RGS4 block inactive, MrgX1 PAM inactive, RGS4 pot inactive and MrgX1 antag inactive.
`O=C1/C(=C/c2ccc(O)c([N+](=O)[O-])c2)SC(=S)N1Cc1ccccc1` gave MrgX1 ag inactive, RGS4 block 7.76*, MrgX1 PAM inactive, RGS4 pot inactive, MrgX1 antag -5.71*, RGS4 block valid 11.0%*, M3R Ca ctr 37.0%* and RGS4 inh ctr2 inactive.
`CCn1c(/N=C/c2c[nH]c3ccccc23)nc2ccccc21` gave MrgX1 ag inactive, RGS4 block inactive, MrgX1 PAM inactive, RGS4 pot inactive, MrgX1 antag inactive, M3R Ca ctr inactive and RGS4 inh ctr2 inactive.
